Screening results as filed in PubChem BioAssay.
TbMetRS inhib – blocks T. brucei methionyl-tRNA synthetase activity; purified T. brucei MetRS, ATP depletion, Kinase-Glo luminescence; hit rate 0.4% among 360,000; inhibition, % at 11.9 µM;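 active = inhibition above a per-plate cutoff of the control wells' mean inhibition plus 3 SD, cut at about 5.5% in these data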;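 note: 0% = DMSO wells median and 100% = median of wells with control inhibitor compound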
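Material: T. brucei methionyl-tRNA synthetase, purified; reagent: substrates ATP, L-methionine and bulk Escherichia coli tRNA; dosing: 11.9 µM single point; timing: 15 min plus 2 h at 25 °C; detection: luminescence of leftover ATP; evaluation: % inhibition; control set: DMSO-only wells as low control; replicates: singlicate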
Rin1-Abl PPI inh – human Rin1-Abl interaction inhibition | P00519+Q13671 | TR-FRET Rin1/Abl binding, biochemical | inhibition, % at 7.35 µM | hit rate 0.4% among 360,000 | AID 588664; in the data active = inhibition above about 5%, passing the limit was not always enough
ATG4B inhibitor – blocks human ATG4B protease cleavage of LC3 substrate; inhibition, % at 8.33 µM; Q9Y4P1; hit rate 0.51% among 340,000; ATG4B cleavage of LC3-PLA2, NBD-HPC fluorescence, 1 h; AID 504462; in the data active = inhibition above about 40%
Target sequence (Q9Y4P1 whole entry, looked up): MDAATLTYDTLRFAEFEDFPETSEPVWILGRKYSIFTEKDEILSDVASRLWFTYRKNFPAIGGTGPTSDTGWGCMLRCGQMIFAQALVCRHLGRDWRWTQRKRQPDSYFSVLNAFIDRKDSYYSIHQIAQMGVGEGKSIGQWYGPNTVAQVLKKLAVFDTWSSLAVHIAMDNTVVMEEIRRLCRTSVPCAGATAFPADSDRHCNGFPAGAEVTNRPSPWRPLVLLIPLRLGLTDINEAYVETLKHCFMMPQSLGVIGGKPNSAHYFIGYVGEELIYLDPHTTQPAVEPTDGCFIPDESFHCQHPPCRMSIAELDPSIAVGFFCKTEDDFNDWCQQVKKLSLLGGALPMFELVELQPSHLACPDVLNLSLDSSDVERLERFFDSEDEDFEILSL
UCH37 DUB inh – blocks the human deubiquitinase UCH37 | purified proteasome/UCH37, Ub-AMC cleavage fluorescence | AID 588478 | inhibition, % (no concentration beside the values) | hit rate 0.33% among 330,000 | Q9Y5K5;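 active = mean inhibition over replicate wells above about 20%, limit read from the data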;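 note: 0% = compound-free wells with enzyme and 100% = wells lacking proteasome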
Target sequence (Q9Y5K5 whole entry, looked up): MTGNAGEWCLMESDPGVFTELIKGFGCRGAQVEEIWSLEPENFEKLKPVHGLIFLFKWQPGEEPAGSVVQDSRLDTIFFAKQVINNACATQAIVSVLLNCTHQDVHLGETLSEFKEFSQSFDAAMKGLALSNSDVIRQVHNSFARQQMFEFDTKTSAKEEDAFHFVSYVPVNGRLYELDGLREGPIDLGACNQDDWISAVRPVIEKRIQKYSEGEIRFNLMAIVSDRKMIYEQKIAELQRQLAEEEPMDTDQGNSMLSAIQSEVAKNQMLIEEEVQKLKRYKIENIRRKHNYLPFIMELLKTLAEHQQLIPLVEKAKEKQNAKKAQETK
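Material: Human UCH37 enzyme supplied as purified proteasome complex | Schedule: 30 min compound-proteasome preincubation then 25 min substrate reaction, room temperature | Detection: AMC fluorescence from Ub-AMC cleavage, excitation 355 nm, emission 460 nm | Benchmarks: Wells without proteasome as full block, compound-free enzyme plus substrate as uninhibited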
Rin1 Abl conf – Rin1-Abl interaction inhibition confirmation; AID 602124; hit rate 49% among 1,300; shares compounds with Rin1-Abl PPI inh; TR-FRET Rin1-Abl binding, purified proteins; inhibition, % at 7.35 µM
GFP quencher – quenches GFP fluorescence, counter-screen for Rin1-Abl inhibitors. shares compounds with Rin1-Abl PPI inh. inhibitors/quenchers counterscreen. inhibition, % at 6.75 µM. hit rate 8.5% among 1,300. AID 602125;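 note: ABL1-eGFP fusion protein alone without its partner RIN1-SBP; 0% = protein with vehicle and 100% = wells lacking protein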
GFP quench dose – counter-screen for Rin1-Abl inhibitors: GFP quenchers, dose response | shares compounds with Rin1-Abl PPI inh | GFP fluorescence interference/quenching counterscreen | IC50, µM | 230 tested, under 10 active; call rule not given here;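 note: ABL1-eGFP fusion protein alone without its RIN1 binding partner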
An asterisk follows results filed as active; . = no result given. Sampled rows, rich in hits. Any-hit rate of the full collection: about 1.4%. Cut-off read from the data, not from the text of the source, unless noted: active = inhibition above about 6.5%; inactive = the rest.

SMILES	TbMetRS inhib	Rin1-Abl PPI inh	ATG4B inhibitor	UCH37 DUB inh	Rin1 Abl conf	GFP quencher	others
O=C1N(c2ccccc2)C(c2ccccc2)N2CCCN12 (stereo not given)	-1.0	-0.1	13.3	3.8	.	.
OCCCNc1ncnc2c1ncn2[C@H]1CN(Cc2ccc(-c3ccccc3)cc2)C[C@@H](CO)O1	-0.1	19.0*	.	.	22.2*	0.0	GFP quench dose=>67.5
Cc1ccccc1NC(=O)Nc1ccc(C(F)(F)F)cc1	-0.3	9.0*	2.5	1.3	-1.3	0.2
Cn1c(SCc2ccc(Cl)cc2Cl)nc(C(F)(F)F)cc1=O	0.1	-0.1	5.8	3.6	.	.
CC(=O)c1ccc(Oc2cc(C)nc(N3CCOCC3)n2)cc1	-0.1	-2.2	6.0	.	.	.
COc1ccc(Br)cc1C(=O)Nc1ccccc1N1CCCC1	-0.1	6.6*	-3.2	7.0	-2.3	0.8
CCOCc1nnc(NC(=O)c2ccco2)s1	-0.2	1.6	-2.9	1.7	.	.
Cc1nc2ccc(S(=O)(=O)NC(C(=O)NC3CCCC3)C(C)C)cc2s1 (stereo not given)	-0.4	-1.9	-6.5	3.7	.	.
Fc1ccc(CNC(=S)Nc2ccc(Cl)cc2Cl)cc1	-0.1	1.3	23.3	.	.	.
Cc1cnc(NC(=O)C(C)N2CCN(C)CC2)s1 (stereo not given)	0.2	6.7*	-7.1	-0.2	1.1	-1.1
CCOC(=O)CC1ON(C)C(=O)N1c1ccc(Cl)cc1Cl (stereo not given)	-0.6	7.0*	6.6	5.7	0.2	-2.1
Cc1ccc(C2N(c3cccc(Cl)c3)C(=O)N3CCCN23)cc1 (stereo not given)	0.1	29.4*	-5.2	5.3	29.6*	-0.6	GFP quench dose=>67.5
Cc1ccc(NC(=O)NC2CCCc3ccccc32)cc1 (stereo not given)	-0.3	-0.6	7.2	-4.2	.	.
COc1ccccc1N1CCN(Cc2ccc(O)c3ncccc23)CC1	-1.1	18.2*	-4.3	1.1	2.5	1.5
O=C(O)CC/C(=C/c1cccc(NC(=O)c2ccccc2Cl)c1)c1nc2ccccc2s1	-0.3	-0.1	19.6	-46.3	.	.
Cc1ccc(NCC(=O)NN=Cc2ccc[nH]2)cc1	.	.	.	2.2	.	.
O=C(NCC1CCN(Cc2ccc(F)cc2)CC1)C1CCCN(c2ncnc3c2nc2n3CCCCC2)C1 (stereo not given)	-0.3	7.2	2.1	6.9	.	.
Cn1c(NC(=O)c2ccccc2F)c(-c2cccs2)c(=O)c2ccccc21	-1.4	1.7	10.6	8.5	.	.
O=C(Cc1ccc(Br)cc1)Nc1ccc(Cl)cc1	5.3	-1.1	-13.3	4.4	.	.
Cc1nnc(SCc2ccccc2)nc1/C=C/NOCc1ccc(Cl)cc1Cl	-0.1	-2.3	9.6	6.6	.	.
CN(CC(=O)Nc1ccc(Cl)c(Cl)c1)C(=O)/C=C/c1ccc(F)cc1	-0.8	9.5*	-1.2	7.5	-0.6	-2.8
Cc1ccc2nc(/C(C#N)=C\c3ccc(Oc4ccc([N+](=O)[O-])cn4)cc3)[nH]c2c1	-1.2	-0.7	13.9	-2.3	.	.
O=C(O)c1ccc(-c2nc3ccccc3[nH]2)cc1	3.2	0.0	-4.5	.	.	.
CC(C)c1nnc(NC(=O)Cc2ccc(Br)cc2)s1	-0.3	4.4	-9.3	2.5	.	.
Cc1nc(SCC(=O)N2CC(C)OC(C)C2)nc(C)c1C (stereo not given)	-1.2	8.3*	-4.9	1.9	9.5*	0.1
SMILES	TbMetRS inhib	Rin1-Abl PPI inh	ATG4B inhibitor	UCH37 DUB inh	Rin1 Abl conf	GFP quencher	others
COc1cnc(-c2ccccn2)nc1Oc1ccc(Cl)cc1	-1.9	6.8*	4.1	2.7	5.8	1.2
O=C(O)CN1C(=O)/C(=C\c2cccc(OC(=O)c3ccco3)c2)SC1=S	-0.1	-1.0	-17.3	11.7	.	.
O=C1CN(C(=O)COc2ccccc2Cl)c2ccccc2N1	-0.3	2.1	-5.1	1.0	.	.
CC(C)n1cc(CN2CCC(C(=O)Nc3cccc(-c4cccc(Cl)c4)c3)CC2)cn1	-0.5	11.5*	-12.5	6.6	25.5*	-0.9	GFP quench dose=>67.6
CN(C)S(=O)(=O)c1cccc(NC(=S)N/N=C/c2ccc(O)c(O)c2O)c1	-0.4	26.6*	-3.4	.	18.4*	10.3*
COc1ccc(OCC(O)CNS(=O)(=O)c2ccc(NC(C)=O)cc2)cc1 (stereo not given)	0.0	-2.0	6.8	-0.5	.	.
NS(=O)(=O)c1ccc(N=Nc2ccc(O)c3ncccc23)cc1	-1.8	11.3*	-1.4	5.3	3.8	12.7*
NS(=O)(=O)c1ccc(N/N=C/c2ccc(O)c(O)c2O)c([N+](=O)[O-])c1	1.8	40.0*	2.2	.	45.5*	30.0*
Oc1ccc2ccccc2c1CN1CCOCC1	-0.8	-0.8	-8.2	-13.6	.	.
Cc1ccc(S(=O)(=O)C2(C(=O)NC3CCCCC3)CC2)cc1	0.1	15.8*	3.6	3.7	0.4	0.9
CCCCCCn1c(C(C)O)nc2ccccc21 (stereo not given)	-0.3	20.5*	-13.6	4.6	1.2	-0.6
N=c1ccn(O)cc1CCc1ccccc1	-0.2	17.1*	-7.2	0.5	21.6*	-0.5	GFP quench dose=>67.4
Cc1ccc(N(C)/N=C/c2ccc(Cl)cc2Cl)nn1	-0.2	-0.6	-4.2	.	.	.
O=[N+]([O-])c1ccc(CSC2=NCCS2)cc1	-0.3	-2.1	-1.4	.	.	.
Cc1cc2oc(C(=O)Nc3ccc(S(=O)(=O)Nc4onc(C)c4C)cc3)cc(=O)c2cc1Cl	-0.3	0.1	5.3	5.3	.	.
CCC1=NN2C(=N)/C(=C\c3cccn3-c3ccc(Cl)cc3)C(=O)N=C2S1	-0.5	3.5	12.1	1.7	.	.
O=C1CC=Nc2ccc([N+](=O)[O-])cc21	-0.1	14.5*	.	.	-1.8	-0.9
Cc1ccc(Cl)c(OCC(=O)Nc2ccc(S(=O)(=O)NC3=NCCCCC3)cc2)c1	-0.2	-2.0	-3.1	.	.	.
CC(Oc1ccccc1F)C(=O)NNC(=O)c1ccc(-n2cncn2)c([N+](=O)[O-])c1 (stereo not given)	5.4	5.2	3.7	2.8	.	.
Cc1ccc(S(=O)(=O)NN2C(=O)c3ccccc3NC2c2ccccc2F)cc1 (stereo not given)	0.9	12.7*	-4.8	-208.3	-2.0	-5.4
Cc1ccc(-n2c(SCC(=O)Nc3ccc(N4CCOCC4)cc3)nc3ccccc3c2=O)cc1	0.2	-5.0	6.6	0.8	.	.
COc1ccccc1NCC(=O)Nc1cc(S(=O)(=O)N2CCOCC2)ccc1N1CCOCC1	-1.2	9.2*	-9.6	-0.1	8.2*	1.7
O=c1oc(-c2ccc([N+](=O)[O-])cc2)nc2ccc(O)cc12	1.3	16.9*	-5.1	6.1	-7.3	0.1
